An excerpt weighted towards active compounds, which were near 2.6% of everything screened.
Cl transport mod: KCC2 (human) Cl- transport modulation; Q9H2X9; KCC2 cells, thallium flux FluoZin-2 fluorescence; B-score of Tl+ flux slope (higher = more flux/activation; lower = inhibition) at 10 µM; hit rate 2.2% among 190,000; AID 1456;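 active means thallium flux slope and its plate-corrected score both differing from the plate sample mean at a set confidence after two filtering rounds, in either direction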;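 further: slope of fluorescence scaled to starting intensity during 10 to 20 s after thallium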
CHT allo act: allosteric activators of human choline transporter CHT; Q9GZV3; CHT-expressing cells, membrane potential dye, choline EC20; active compounds read high; LV-AA mutant CHT in HEK293 cells; B-score at 10 µM; hit rate 0.49% among 310,000;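 active means initial fluorescence not abnormally high and integrated response B-score, plate-corrected, over 3 SD above library mean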
CHT block: inhibitors of human choline transporter CHT; Q9GZV3; CHT-expressing cells, membrane potential dye, choline response; active compounds read low; B-score at 10 µM; hit rate 0.86% among 310,000;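 active means B-score over 3 SD under the library average, and starting fluorescence ratio not unusually high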;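 further: choline stimulus applied at its EC90 after an EC20 pre-addition; B-score computed on integrated fluorescence ratio after choline addition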
Rad51 HR inh: Rad51 (human) homologous recombination inhibition; hRad51 DNA strand exchange, fluorescence dequenching; inhibition, % at 10 µM; hit rate 0.085% among 200,000; AID 1385;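 active means inhibition above 40% at the single screening dose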
Target sequence (Q06609 whole entry, looked up): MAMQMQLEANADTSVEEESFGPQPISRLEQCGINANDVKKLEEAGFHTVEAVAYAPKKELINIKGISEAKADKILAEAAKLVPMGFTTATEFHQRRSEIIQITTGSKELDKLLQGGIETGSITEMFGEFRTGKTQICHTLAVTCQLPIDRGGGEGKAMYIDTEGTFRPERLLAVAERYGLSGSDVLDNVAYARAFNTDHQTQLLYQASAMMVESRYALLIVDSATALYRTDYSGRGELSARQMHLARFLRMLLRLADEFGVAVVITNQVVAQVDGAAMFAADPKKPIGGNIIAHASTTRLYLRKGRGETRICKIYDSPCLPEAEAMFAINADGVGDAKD
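Test system – preformed human Rad51 ssDNA filaments · Reagent – Donor/quencher-labelled 47-bp dsDNA substrate · Incubation – 37 °C 15-min filament assembly, 30-min compound preincubation, 15-min exchange · Signal – FRET fluorescence dequenching, excitation 485 nm, emission 520 nm · Read-out – percent inhibition from fluorescence, normalised to plate control and blank means · Benchmarks – plate control and blank wells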
CHT activ conf: confirmation of human choline transporter (CHT) activators; CHT-expressing cells, membrane potential dye fluorescence (FDSS); % of choline EC20–EC90 response window; HEK293 expressing CHT LV-AA mutant; choline added at its EC20; activation, % at 10 µM; shares compounds with CHT allo act; AID 504833; hit rate 91% among 2,500;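 active means primary screen active, with duplicate mean activation above negative control mean plus 3 SD, cut at about 11% in these data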
HEK293 MP dye: counter-screen for CHT activators: effect in parental HEK293 cells; ratio readout change at 10 µM, hits read low; AID 623908; membrane potential dye fluorescence (FDSS); measured after EC20 choline addition; hit rate 62% among 2,500; shares compounds with CHT allo act;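 active means duplicate-averaged ratio beyond 3 SD from buffer wells, up or down, though filed actives are nearly all decreases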
Large screens that a line does not name were inactive (follow-up assays come after a bar, where shown); ! = a repeat was not active.

N#CC1=C(Nc2ccccc2)SC=C(c2ccc(Cl)c(Cl)c2)N=C1N1CCOCC1	none (no result: Cl transport mod, Rad51 HR inh) | CHT activ conf 40 | HEK293 MP dye inactive
O=C(Nc1nnc(-c2cccs2)o1)c1cccc(Oc2ccccc2)c1	none (no result: Cl transport mod)
CCOC(=O)c1cc(-c2ccccc2)nc2c1c(C)nn2-c1ccccn1	CHT allo act 8.6 | CHT activ conf inactive | HEK293 MP dye inactive
O=C(Nc1ccncc1)Nc1ccccn1	none | CHT activ conf 50 | HEK293 MP dye -45
CN(C)c1ccnc(Nc2ccccc2)c1C#N	CHT allo act 6.3 | CHT activ conf 52 | HEK293 MP dye -35
CC1(C)CC(NC(=O)c2cccc([N+](=O)[O-])c2)CC(C)(C)N1	none (no result: Cl transport mod, Rad51 HR inh)
O=C(C[n+]1cc(-c2ccc(Br)cc2)n2c1CCCCC2)c1ccccc1	none | CHT activ conf 23 | HEK293 MP dye inactive
COc1ccc(NC(=O)COC(=O)c2c3c(nc4ccccc24)CCCC3)cc1Cl	none | CHT activ conf 13 | HEK293 MP dye inactive
CCOc1ccc(-n2c(-c3ccccc3)c[n+]3c2CCCCC3)cc1	CHT allo act 13 | CHT activ conf 44 | HEK293 MP dye inactive
Cc1cc(N2CCN(C)CC2)nc(N2CCOCC2)n1	CHT allo act 8.4 (no result: Cl transport mod) | CHT activ conf 45 | HEK293 MP dye -91
Cc1ccc(NC(=O)CN(C)C(=O)CSc2nc(C)cs2)cc1	none
O=C(Nc1ccc2c(c1)OCO2)c1cccc(S(=O)(=O)N2CCCC2)c1	none
CCn1c2ccccc2c2cc(CNCc3ccc(OC)cc3OC)ccc21	CHT allo act 16 | CHT activ conf inactive | HEK293 MP dye inactive
Cc1ccnc(SCCn2c(N3CCN(c4ccccc4)CC3)nc3c2c(=O)[nH]c(=O)n3C)n1	CHT allo act 8 (no result: Cl transport mod, Rad51 HR inh) | CHT activ conf 48 | HEK293 MP dye -41
O=C(O)COc1cccc(NC(=O)c2ccccc2)c1	none
CC[N+](CC)(CC)CCOc1ccc(/C=C/c2ccccc2)cc1	none (no result: Cl transport mod, Rad51 HR inh)
CC1CCCCN1C(=O)CCn1c(=O)oc2ccccc21 (stereo unspecified)	none (no result: Cl transport mod, Rad51 HR inh)
O=C(CSc1ncn[nH]1)c1ccc(OC(F)F)cc1	CHT allo act 7.2 | CHT activ conf inactive | HEK293 MP dye inactive
COc1ccc(NC(=O)CNC(=O)c2nn(-c3ccc(OC)cc3OC)c(=O)c3ccccc23)c(OC)c1	none (no result: Cl transport mod, Rad51 HR inh)
O=C(c1cc(=O)[nH]c2ccccc12)N1CCN(c2cccc(C(F)(F)F)c2)CC1	none
Cc1cc(Oc2ccc(C)c(Cl)c2)nc(SCC(=O)c2ccccc2)n1	CHT allo act 7.2 | CHT activ conf 56 | HEK293 MP dye inactive
Cc1c2ccccc2cc(Cc2ccccc2)[n+]1C	CHT allo act 6.7 (no result: Cl transport mod, Rad51 HR inh) | CHT activ conf 68 | HEK293 MP dye -76
COc1cccc(-c2nc(CS(=O)(=O)CC(=O)NCCCc3ccccc3)c(C)o2)c1	none (no result: Cl transport mod, Rad51 HR inh)
CCCN(CCC)C1=CC(=[N+]2CCCC2)CC(C)(C)C1	CHT allo act 12 | CHT activ conf 35 | HEK293 MP dye inactive
O=C(C[n+]1cc(-c2ccc(Cl)cc2)n2c1CCCCC2)c1ccccc1	none (no result: Rad51 HR inh)
CC1Cc2cc(S(=O)(=O)N3CCN(c4ccccc4F)CC3)ccc2N1C(=O)C1CC1 (stereo unspecified)	CHT allo act 7.5 (no result: Cl transport mod, Rad51 HR inh) | CHT activ conf 20 | HEK293 MP dye inactive
Cc1ccc(-c2csc(NC(=O)C3=NN(c4ccccc4)C(=O)CC3)n2)cc1	none
CN(C)c1ccc2c3c(ccc(N(C)C)c13)COC2	CHT allo act 15 (no result: Rad51 HR inh) | CHT activ conf 24 | HEK293 MP dye -31
Cc1oc2ccc(OCc3ccc(Br)cc3)cc2c1C(=O)O	none (no result: Cl transport mod, Rad51 HR inh)
CC(C)N1C(=O)CCC1C(=O)NCc1ccccc1Cl (stereo unspecified)	none (no result: Rad51 HR inh)
Cc1ccc(/C=C/C(=O)c2ccc(O)cc2)cc1	none
Cc1c(O)ccc2c(-c3ccccc3)cc(=O)oc12	none (no result: Cl transport mod, Rad51 HR inh)
O=S(=O)(NCC1CCCO1)c1ccc(-c2ccc(S(=O)(=O)NCC3CCCO3)cc2)cc1 (stereo unspecified)	none
O=[N+]([O-])c1ccc(OC/C=C2\Oc3ccc([N+](=O)[O-])cc3C2N2CCOCC2)cc1 (stereo unspecified)	CHT allo act 7.5 | CHT activ conf 30 | HEK293 MP dye inactive

High-throughput results: PubChem, several laboratories
